The term pIC50 denotes the negative decadic logarithm of the IC50, by convention in mol/L. What is called pEC50 is the negative decadic logarithm of the EC50, by convention in mol/L.

The results in this text go back to ChEMBL document CHEMBL3856284, “Discovery, design and synthesis of 6H-anthra[1,9-cd]isoxazol-6-one scaffold as G9a inhibitor through a combination of shape-based virtual screening and structure-based molecular modification” (Bioorg Med Chem, 2016).

Molecules are shown by their SMILES. pEC50, pIC50: −log10 of the molar value.

Test [1] addresses T1, Histone-lysine N-methyltransferase EHMT2 (Homo sapiens, UniProt Q96KQ7).
T1 sequence (Q96KQ7 whole entry): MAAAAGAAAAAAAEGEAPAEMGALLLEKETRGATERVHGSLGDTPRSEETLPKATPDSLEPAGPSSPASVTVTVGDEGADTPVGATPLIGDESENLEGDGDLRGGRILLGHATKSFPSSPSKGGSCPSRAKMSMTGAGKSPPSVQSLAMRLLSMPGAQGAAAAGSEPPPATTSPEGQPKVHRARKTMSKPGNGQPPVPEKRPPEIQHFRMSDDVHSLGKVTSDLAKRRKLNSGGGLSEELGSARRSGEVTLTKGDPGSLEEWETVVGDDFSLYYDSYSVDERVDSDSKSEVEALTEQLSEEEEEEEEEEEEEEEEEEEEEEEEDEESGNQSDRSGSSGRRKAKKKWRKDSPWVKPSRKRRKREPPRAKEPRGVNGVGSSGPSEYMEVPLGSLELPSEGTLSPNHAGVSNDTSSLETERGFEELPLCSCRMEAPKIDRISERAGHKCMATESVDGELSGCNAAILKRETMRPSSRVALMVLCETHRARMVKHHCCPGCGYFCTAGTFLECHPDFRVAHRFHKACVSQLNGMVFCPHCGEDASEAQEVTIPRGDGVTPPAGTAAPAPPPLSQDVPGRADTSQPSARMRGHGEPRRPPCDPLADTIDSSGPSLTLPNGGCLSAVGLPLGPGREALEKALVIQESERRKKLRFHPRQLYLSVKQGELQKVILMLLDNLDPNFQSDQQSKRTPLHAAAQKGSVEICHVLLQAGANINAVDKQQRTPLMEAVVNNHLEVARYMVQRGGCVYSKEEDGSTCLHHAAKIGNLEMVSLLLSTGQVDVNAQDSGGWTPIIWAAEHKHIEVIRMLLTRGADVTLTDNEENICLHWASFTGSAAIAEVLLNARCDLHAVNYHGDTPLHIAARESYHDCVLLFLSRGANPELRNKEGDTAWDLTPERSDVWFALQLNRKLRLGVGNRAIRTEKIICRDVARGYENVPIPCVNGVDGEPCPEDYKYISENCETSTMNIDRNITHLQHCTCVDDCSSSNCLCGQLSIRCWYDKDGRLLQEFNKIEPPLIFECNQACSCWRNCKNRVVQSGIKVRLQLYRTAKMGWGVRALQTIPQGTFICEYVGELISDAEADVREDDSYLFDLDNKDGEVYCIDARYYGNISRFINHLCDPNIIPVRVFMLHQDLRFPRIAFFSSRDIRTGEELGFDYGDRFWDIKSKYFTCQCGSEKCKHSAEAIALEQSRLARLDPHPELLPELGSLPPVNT
Description: Inhibition of G9a (unknown origin) using biotinylated-histone H3 (1 to 21 residues)/S-adenosyl-methionine as substrate/methyl donor after 3 hrs by AlphaScreen assay. In short, it runs like this: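 AlphaScreen G9a assay. Compounds were first screened at 10 µM. IC50 came from concentration-response curves of ten escalating concentrations (0.1 nM–10 µM), using two independent experiments, reported as mean ± SD.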
(In general: In Alpha technology, singlet oxygen from a donor bead excites a nearby acceptor bead.)

The nature of test [2]: Antiproliferative activity against human HCT116 cells assessed as inhibition of cell viability after 72 hrs by MTT assay. The conditions noted are these: HCT-116, 72 h. The format is functional, cell-based.
The nature of test [3]: Antiproliferative activity against human MCF7 cells assessed as inhibition of cell viability after 72 hrs by MTT assay. The test is classed as functional, cell-based. The conditions noted are these: MCF7, 72 h. (In general: Formazan colour is commonly taken as a measure of viable cells.)
A short description of test [4]: Antiproliferative activity against human HepG2 cells assessed as inhibition of cell viability after 72 hrs by MTT assay. The format is functional, cell-based. Conditions: HepG2, 72 h.
Test [5] addresses T1, Histone-lysine N-methyltransferase EHMT2. Description: Inhibition of G9a (unknown origin).

Turning to `CN(C)c1cc(NCCCN2CCCC2)c2c3c(onc13)-c1ccccc1C2=O`, the pIC50 in test [1] is 5.53; in test [2], 4.95; in test [3], 5.06; in test [4] it was 4.77.
For `CN(C)CCNc1cc(N2CCN(c3ncccn3)CC2)c2noc3c2c1C(=O)c1ccccc1-3`, in that order: 5.42, 5.36, 5.37 and 5.04.
Turning to `COc1cc2c(NC3CCN(C(C)C)CC3)nc(C3CCCCC3)nc2cc1OCCCN1CCCC1`, the pIC50 in test [2] is 5.47; in test [3] it was 5.16; in test [4], 5.43.
As for `COC(=O)c1ccc2c(c1)nc(NC(=O)c1ccccc1)n2CCCc1ccccc1`, in test [5], the pEC50 was 5.30.
On to `CN(C)CCNc1cc(N2CCCCC2)c2noc3c2c1C(=O)c1ccccc1-3`, for which the pIC50 in test [1] was 5.43; in test [2], 4.59; in test [3], 4.99; in test [4], 4.81.
Take `CN1CCCN(c2cc(NCCN3CCCCC3)c3c4c(onc24)-c2ccccc2C3=O)CC1`: the pIC50 is 5.60 in test [1], 5.40 in test [2], 5.29 in test [3] and 5.21 in test [4].
`CCN1CCN(c2cc(Nc3ccc(C)cc3)c3c4c(onc24)-c2ccccc2C3=O)CC1`: the pIC50 in test [2], in test [3] and in test [4] was under 3.70 each time.
Regarding `CN1CCN(c2cc(NCCN3CCCC3)c3c4c(onc24)-c2ccccc2C3=O)CC1`, the pIC50 is 5.16 in test [1], 5.21 in test [2], 4.86 in test [3] and 4.56 in test [4].
For `O=C1c2ccccc2-c2onc3c(N4CCCC4)cc(NCCN4CCCC4)c1c23`, in that order: 5.91, 5.13, 4.97 and 4.60.
Consider `CN(C)CCNc1cc(N2CCN(C)CC2)c2noc3c2c1C(=O)c1ccccc1-3`, for which the pIC50 in test [1] was 5.32; in test [2], 4.74; in test [3], 4.97; in test [4], 4.54.
For `O=C1c2ccccc2-c2onc3c(N4CCN(c5ncccn5)CC4)cc(NCCN4CCCC4)c1c23`, the pIC50 in test [1] was 5.34; in test [2], 5.47; in test [3], 5.39; in test [4], 5.51.
For `CN1CCCN(c2cc(NCCN3CCCC3)c3c4c(onc24)-c2ccccc2C3=O)CC1`, in that order: 5.40, 5.49, 5.08 and 5.03.
On to `CCN1CCN(c2cc(Nc3ccccc3F)c3c4c(onc24)-c2ccccc2C3=O)CC1`, for which the pIC50 in test [2], in test [3] and in test [4] was under 3.70 in each case.
Consider `CN1CCN(c2cc(NCCN3CCCCC3)c3c4c(onc24)-c2ccccc2C3=O)CC1`, for which the pIC50 in test [1] is 5.73; in test [2], 5.34; in test [3], 5.08; in test [4] it was 5.08.
With `O=C1c2ccccc2-c2onc3c(N4CCN(c5ccccc5)CC4)cc(NCCN4CCCCC4)c1c23`, the pIC50 in test [1] was 5.57; in test [2] it was 5.27; in test [3], 5.91; in test [4], 4.98.
For `CN(C)CCNc1cc(N(C)C)c2noc3c2c1C(=O)c1ccccc1-3`, in that order: 5.46, 4.51, 4.78 and 4.91.
For `CCN1CCN(c2cc(NCCN3CCCC3)c3c4c(onc24)-c2ccccc2C3=O)CC1`, in that order: 5.46, 5.36, 4.68 and 5.08.
With `CN(C)CCNc1cc(N2CCCC2)c2noc3c2c1C(=O)c1ccccc1-3`, the pIC50 in test [1] was 5.22; in test [2], 4.28; in test [3], 4.75; in test [4] it was 4.69.
Taken in the same sequence, the figures for `O=C1c2ccccc2-c2onc3c(N4CCN(c5ccccc5)CC4)cc(NCCN4CCCC4)c1c23` were 5.49, 5.37, 5.42 and 4.97.
Regarding `COc1ccc(Nc2cc(N3CCCC3)c3noc4c3c2C(=O)c2ccccc2-4)cc1`, the figures for the pIC50 in test [2], in test [3] and in test [4] were under 3.70, under 3.70 and 4.18, respectively.
For `CCN1CCN(c2cc(Nc3ccc(OC)cc3)c3c4c(onc24)-c2ccccc2C3=O)CC1`, the pIC50 in test [2], in test [3] and in test [4] was under 3.70 throughout.
For `COc1ccc(Nc2cc(N3CCN(C)CC3)c3noc4c3c2C(=O)c2ccccc2-4)cc1`, the pIC50 is 4.41 in test [1], 3.86 in test [2], under 3.70 in test [3] and under 3.70 in test [4].
As for `CN(C)c1cc(NCCN2CCCC2)c2c3c(onc13)-c1ccccc1C2=O`, the negative-log IC50 (pIC50) is 5.41 in test [1], 5.16 in test [2], 4.55 in test [3] and 4.60 in test [4].
